Compound activity as filed in PubChem.
M5 antag = antagonists of human muscarinic M5 receptor (CHRM5). P08912. CHO-hM5 cells, Fluo-8 calcium fluorescence, ACh EC80. inhibition, % at 3 µM. actives 0.59% (n = 360,000). AID 624040;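 active = inhibition above a per-plate cutoff, the mean of that plate's test compounds plus 3 SD, cut at about 27% in these data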;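 also: 0% = acetylcholine EC80 with DMSO and 100% = DMSO without agonist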
Target sequence (P08912 whole entry, looked up): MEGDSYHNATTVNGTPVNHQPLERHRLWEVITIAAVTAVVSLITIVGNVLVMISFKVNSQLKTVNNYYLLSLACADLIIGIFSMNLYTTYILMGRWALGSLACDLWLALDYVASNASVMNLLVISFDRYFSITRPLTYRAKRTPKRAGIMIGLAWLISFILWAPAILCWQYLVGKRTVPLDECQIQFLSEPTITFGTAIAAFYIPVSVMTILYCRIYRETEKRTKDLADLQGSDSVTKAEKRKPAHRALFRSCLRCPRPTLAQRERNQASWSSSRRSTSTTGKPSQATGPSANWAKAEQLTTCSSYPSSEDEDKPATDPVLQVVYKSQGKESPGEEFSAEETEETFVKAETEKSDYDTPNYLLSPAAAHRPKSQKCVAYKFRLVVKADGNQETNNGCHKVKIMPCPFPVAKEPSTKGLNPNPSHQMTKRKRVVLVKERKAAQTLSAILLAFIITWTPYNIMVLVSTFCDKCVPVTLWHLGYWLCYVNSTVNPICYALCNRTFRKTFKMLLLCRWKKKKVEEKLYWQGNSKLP
CHRM5 PAM = positive allosteric modulators of human muscarinic M5 receptor | CHO-K1 hM5, Fluo-8 calcium, ACh EC20 PAM; 0% = ACh EC20, 100% = ACh EC100 | activation, % at 3 µM | actives 0.3% (n = 360,000) | AID 624038;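 active = activation above the run cutoff, the mean activation of all test compounds plus 3 SD, cut at about 18% in these data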
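Assay system: CHO-K1 hM5 cells. Also added: acetylcholine at EC20 concentration, added after compound. Dosing: 3 µM, single dose. Times: compound preincubation 140 s before EC20 acetylcholine addition. Signal: Fluo-8 calcium fluorescence. Measure: % activation relative to EC20 and EC100 ACh responses. Repeats: singlicate, one well per test compound.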
CHRM5 agonist = CHRM5 agonism in calcium assay; P08912; CHO-K1 hM5 cells, Fluo-8 calcium fluorescence; 0% DMSO wells, 100% maximal acetylcholine response; activation, % at 3 µM; actives 0.19% (n = 360,000); AID 624037;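 active = activation above the run's mean over test compounds plus 3 SD, cut at about 23% in these data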;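 also: signal is peak over basal fluorescence ratio across the kinetic read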
M4 PAM = positive allosteric modulators of human muscarinic M4 receptor | P08173 | CHO-K1 hM4/Gqi5, Fluo-8 calcium fluorescence, ACh EC20; 0% = ACh EC20, 100% = maximal ACh | activation, % at 3 µM | actives 0.4% (n = 360,000) | AID 624126;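 active = activation above its plate's cutoff, the mean activation of sample wells plus 3 SD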
M4 antag = antagonists of human muscarinic M4 receptor (CHRM4). actives 0.73% (n = 360,000). CHO-hM4 cells, ACh EC80, Fluo-8 calcium fluorescence. P08173. inhibition, % at 3 µM. AID 624125;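 active = inhibition above its plate's cutoff, the mean inhibition of sample wells plus 3 SD, cut at about 27% in these data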;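 also: 0% = acetylcholine EC80 with DMSO and 100% = DMSO without agonist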
CHRM4 agonist = CHRM4 agonism in calcium assay. activation, % at 3 µM. CHO-K1 hM4/Gqi5, Fluo-8 calcium fluorescence; vehicle 0%, full acetylcholine response 100%. actives 0.14% (n = 360,000). P08173;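 active = activation above the run mean over all test wells plus 3 SD, cut at about 32% in these data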;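 also: peak over basal fluorescence ratio per well then scaled between controls; 0% = DMSO wells and 100% = acetylcholine at EC100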
Active calls of the source: *; ! = repeats disagree. Rows were chosen to be rich in hits. Some 1.9% of all compounds tested hit in one or more screens of this group.

SMILES	M5 antag	CHRM5 PAM	CHRM5 agonist	M4 PAM	M4 antag	CHRM4 agonist
O=C(CN1C(=O)CSC1=O)c1ccccc1	-6.0	44.8*	-2.7	8.7	-11.5	0.9
NN=C1c2ccccc2C(=O)C1C(=O)C(c1ccccc1)c1ccccc1 (centres undefined)	37.8*	-24.4	56.5*	-8.3	22.2	13.2
CCCCC[C@@H](C)N1C[C@H](COCc2ccccc2)Oc2cc(N3CCC[C@@H]3COC)ccc2S1(=O)=O	2.6	-7.3	1.5	3.3	-4.2	-0.5
CC1CN(C(=O)CCC(=O)NCc2ccccc2Cl)c2ccccc2S1 (centres undefined)	8.3	-6.5	1.7	-3.9	-0.7	1.0
CN(c1ccccc1)S(=O)(=O)c1cccc(NS(=O)(=O)c2cccc(C(=O)O)c2)c1	-8.7	22.9*	3.8	7.9	-7.0	-1.6
COc1ccccc1C(CNC(=O)c1ccc(NS(=O)(=O)c2ccc3c(c2)OCCO3)cc1)N(C)C (centres undefined)	7.0	-20.1	-7.9	-5.2	0.3	0.7
O=C(CC[C@H]1O[C@@H](n2ccc(=O)[nH]c2=O)[C@H](O)[C@@H]1O)NCc1cccc2ccccc12	8.4	9.6	-1.0	20.6*	-8.3	0.9
CC(C)CCNC(=O)c1cc2c(=O)[nH]c3ccccc3c2s1	17.8	11.9	-1.8	26.2*	19.1	8.7
COc1ccc(CN(C)C(=O)c2cc(-c3ccccc3)nc3ccc(C)cc23)c(OC)c1	18.2	-15.9	2.7	-9.1	30.6*	13.7
CCOC(=O)Nc1nc2ccccc2s1	3.1	-5.5	2.1	-4.4	-1.2	0.8
Cc1c(C(=O)OCC(=O)NCC2CCCO2)cccc1[N+](=O)[O-] (centres undefined)	0.0	0.5	-0.3	5.1	-5.1	1.3
O=C(CCc1nnc(-c2ccccc2)o1)c1ccc(Cl)cc1	5.5	7.9	0.1	33.3*	12.6	2.4
CCCCCCCCCCCCCCCC[N+](C)(C)CC	76.9*	-19.0	-1.4	-18.2	51.9*	1.1
NCCCn1c(C(=O)c2cc(Cl)c(N)c(Cl)c2)c2ccc(C(F)(F)F)cc2[n+]1[O-]	-7.4	18.8*	7.1	7.4	-7.6	7.3
COc1ccc(C(=O)N/N=C2\SCC(=O)N2Cc2ccc3c(c2)OCO3)c(OC)c1	30.6*	-8.4	-3.1	0.8	-0.8	1.5
O=C(N/C(=C/c1cccc([N+](=O)[O-])c1)C(=O)N1CCCCCC1)c1cccs1	-2.2	-0.1	0.3	8.3	-6.0	1.4
COc1ccccc1NC(=S)NC(=O)Cc1ccc(Cl)cc1	9.0	-6.8	5.0	-4.4	1.1	4.4
O=C(NC(=S)Nc1ccc(CN2CCCCC2)cc1)c1cccc(OCc2ccccc2)c1	47.6*	-33.1	-16.8	-27.1	39.0*	7.1
COc1cc2ccnc(C=NO)c2cc1OC	5.4	-1.9	-1.0	2.5	-6.0	-1.3
Cc1ccc(C)c(OCCn2cc(C(=O)O)c3ccccc32)c1	23.1	-9.3	1.4	0.3	1.3	16.9
CCN(CC)c1ccc(C(=C2C=CC(=[N+](CC)CC)C=C2)c2ccccc2)cc1	84.9*	-46.0	30.3*	-13.3	98.7*	66.1*
CCCCn1c(N)c(N(CC(C)C)C(=O)c2cc3ccccc3cc2OC)c(=O)[nH]c1=O	6.4	1.1	1.0	3.7	-2.5	0.7
N#CNC(=Nc1cccc(C(F)(F)F)c1)SCc1ccc(C(=O)O)cc1	-0.9	1.1	-3.1	-8.9	38.4*	0.0
CCCCOC(=O)/C(=C\c1ccc([N+](=O)[O-])o1)NC(=O)c1ccccc1	4.0	-0.9	-5.8	-6.7	28.6*	1.9
CSc1ccc(C(=O)C2CCCN(Cc3ccc(N4CCNC4=O)cc3)C2)cc1 (centres undefined)	-4.0	-14.1	-11.2	-21.8	70.3*	1.6
SMILES	M5 antag	CHRM5 PAM	CHRM5 agonist	M4 PAM	M4 antag	CHRM4 agonist
COc1cccc(NC(=O)Nc2ccc(C)c(Cl)c2)c1	33.3*	-20.1	4.0	-9.8	2.5	12.7
CCN(CC)S(=O)(=O)c1ccc(N2CCN(c3ccccc3OC)CC2)c(N)c1	29.8*	-16.5	6.7	-14.6	20.2	17.6
O=c1onc(-c2cccnc2)n1-c1ccccc1F	4.5	7.9	1.1	13.0	-9.0	0.5
CN(C1CCCCC1)S(=O)(=O)c1ccc2c(c1)c(=O)c(C(=O)NCCN1CCCC1)cn2C	-3.5	3.1	-2.5	-12.1	1.6	1.2
CC(=O)Nc1ccc(/C(C)=N/Nc2nc(Nc3cccc4ccccc34)nc(N3CCOCC3)n2)cc1	10.1	-4.8	32.1*	-4.5	20.1	18.4
COc1cc(/C=C/C(=O)O)cc(S(=O)(=O)Nc2cc(Cl)c(Cl)cc2Cl)c1OC	-11.3	13.6	-1.2	18.3	-11.3	0.3
CC(=O)N(C)c1ccc(NC(=O)Nc2ccc(C)c(C)c2)cc1	29.4*	-18.7	4.1	-11.3	31.4*	19.4
Brc1ccc(-c2nnc3c4ccccc4nc(N4CCOCC4)n23)cc1	-2.3	6.3	2.5	40.0*	1.0	0.5
COc1cccc(CN(C)C(=O)c2cccc(S(=O)(=O)NCc3ccccc3)c2)c1OC	-4.8	-5.7	4.2	-9.3	3.5	15.4
COc1cccc(NC(=O)NNC(=O)C(C)Oc2ccc3ccccc3c2)c1 (centres undefined)	-1.4	-4.1	-2.1	-4.4	5.8	2.1
COc1ccc(N2C(=O)C(Cl)=C(Nc3ccc(OC)cc3OC)C2=O)cc1	-1.4	19.2*	3.5	4.4	-3.8	0.4
CCc1ccc(N=C2NC(=O)CS2)cc1	-1.0	8.7	2.1	0.4	-0.1	-0.4
O=C(COc1ccccc1)NC1CCS(=O)(=O)C1 (centres undefined)	-2.9	5.7	1.5	1.4	-5.6	1.4
CC(OC(=O)Cc1n[nH]c(=O)c2ccccc12)C(=O)Nc1cccc([N+](=O)[O-])c1 (centres undefined)	-1.8	15.9	6.8	1.7	-14.2	3.3
COCCNc1nc2cc(-c3ccccc3)sc2c(=O)n1C	-10.3	0.8	-1.8	4.5	-8.4	2.2
NC(=O)C1(Nc2ccc(Br)cc2)CCCC1	16.2	3.0	1.6	12.8	-5.2	1.7
CCN(Cc1ccccc1)C(=O)COC(=O)c1cc(S(=O)(=O)Nc2ccccc2OC)ccc1O	14.0	-8.9	3.5	-5.0	2.9	4.8
COc1ccc(C2=NOC(Cn3nc(C(=O)NCc4ccccc4OC)cc3-c3ccccc3)C2)cc1 (centres undefined)	19.8	-37.0	1.5	-11.6	30.1*	19.3
CCCn1c(SCC(=O)Nc2cccc(F)c2)nc(O)cc1=O	34.1*	-4.7	4.8	-11.2	26.8*	41.1*
O=C(COC(=O)c1cc(S(=O)(=O)N2CCCC2)ccc1O)Nc1ccc(S(=O)(=O)N2CCOCC2)cc1	9.4	3.9	-3.9	37.2*	15.1	3.7
